Sampled rows, rich in hits. Any-hit rate of the full collection: about 1.8%.
STAT3 inh: inhibitors of IL-6 induced STAT3 signaling; U3A cells, IL-6 STAT3-luciferase reporter, luminescence; host cell line lacks STAT1; inhibition, % at 5.5 µM; actives 0.89% (n = 190,000);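 active means inhibition above the mean inhibition across all screened compounds plus 3 SD, cut at about 44% in these data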;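 further: 0% = DMSO only wells and 100% = 100 µM nifuroxazide control wells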
STAT1 blocker: reduces IFN-gamma driven STAT1 reporter signal; AID 920; inhibition, % at 5.5 µM; actives 0.35% (n = 200,000); NIH 3T3 STAT1-luciferase reporter, luminescence;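 active means inhibition above a set limit, the mean inhibition across all tested compounds plus 3 SD, cut at about 34% in these data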;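 further: 0% = IFN-gamma with DMSO and 100% = IFN-gamma with 300 µM nifuroxazide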
STAT3 activator: activators of IL-6 induced STAT3 signaling. U3A cells, IL-6 STAT3-luciferase reporter, luminescence; 100% = signal with IL-6 EC80 alone. activation (% of control), % at 5.6 µM. actives 0.91% (n = 190,000). AID 871;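 active means activation above the screen-wide mean of compound activation plus 3 SD, cut at about 130% in these data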;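 further: 0% = background luminescence of wells with medium and substrate only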
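System – human U3A cells carrying STAT3-luciferase construct · Probe or stimulus – Interleukin-6, 33 ng/mL · Schedule – compound 1 h, then IL-6 6 h at 37 °C · Signal – luminescence from STAT3-driven luciferase reporter · Evaluation – percent of IL-6-only median luminescence · Benchmarks – IL-6-only high control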
PPC-1+TRAIL kill: compounds killing PPC-1 cancer cells with TRAIL present (potentiator screen, no TRAIL-free arm). AID 1443. cell killing (% activity), % at 4 µM or 5 µM. PPC-1 cells + TRAIL, ATPLite viability luminescence. actives 0.41% (n = 220,000);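 active means cell killing above 50% in the first pass at 4 µM, then a duplicate retest at 5 µM averaging 50% or more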;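 further: plate controls were cells with TRAIL plus DMSO for no effect and medium-only wells lacking cells for full effect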
C8 TRAIL sens: sensitizes caspase-8 expressing cells to TRAIL; NB7+C8 cells + TRAIL, ATPlite viability luminescence; AID 624354; actives 1% (n = 360,000); inhibition (viability loss, TRAIL sensitization), % at 10 µM;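 active means compounds causing at least 50% loss of cell viability in the single-dose screen, relative to plate controls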
Active calls of the source: *; x = not tested or not shown.

SMILES | STAT3 inh | STAT1 blocker | STAT3 activator | PPC-1+TRAIL kill | C8 TRAIL sens
O=C(/C=C\Nc1ccccn1)c1ccc(Cl)cc1 | 99.8* | 55.5* | 21.1 | 70.7* | 82.2*
O=c1[nH]c(Cc2ccccc2)nc2c1oc1ccccc12 | -1.3 | 1.8 | 104.2 | 11.7 | -11.6
Cc1ccc(OCC(=O)Nc2ccc(N3CCN(S(C)(=O)=O)CC3)cc2)c(C)c1 | -2.9 | -5.2 | 104.0 | 4.9 | -3.5
Cc1cc(F)ccc1S(=O)(=O)Nc1ccccc1C(=O)NC1CCN(Cc2ccccc2)CC1 | x | x | x | x | 8.1
Cc1nc2c(-c3ccc(F)cc3)cnn2c(N)c1-c1ccc(F)cc1 | x | x | x | x | 52.8*
Cc1cc(C)n2nc(C(=O)Nc3ccc4c(c3)OCCO4)nc2n1 | x | x | x | x | 50.8*
O=C(CSc1ccsc1[N+](=O)[O-])NCc1ccccc1 | -39.3 | -13.0 | 134.6* | 17.4 | 0.1
Cc1noc(C)c1S(=O)(=O)N1CCCCC1c1cc(C(=O)Nc2cccc3c2CCCC3)no1 (stereo not given) | x | x | x | x | -4.5
C[n+]1c2n(c3ccccc31)N=C(c1ccc(Cl)cc1)CS2 | -21.9 | 24.2 | 128.0 | 31.6 | 8.3
Cn1cnc(Sc2ncnc3nc[nH]c23)c1[N+](=O)[O-] | x | x | x | 3.6 | 62.3*
Cc1ccccc1Nc1nnc(-c2ccc(C(=O)NCCO)cc2)c2ccccc12 | x | x | x | x | -11.3
N#Cc1c2ccc([N+](=O)[O-])cc2[n+]([O-])n1-c1ccccc1 | x | x | x | x | 23.4
O=C(NCC(c1ccccc1Cl)N1CCCC1)c1ccc(N2CCCC2=O)cc1 (stereo not given) | x | x | x | x | -20.3
C=CCNc1ncnc2c1cnn2-c1cccc(C)c1 | 4.9 | -43.2 | 96.1 | 9.3 | 37.0
O=C(CCNC(=O)c1ccc([N+](=O)[O-])cc1)Nc1ccccc1N1CCCCC1 | x | x | x | x | 9.3
CCN1CC=C2C(C#N)=C(N)C(C#N)(C#N)C(CCc3ccccc3)C2C1 (stereo not given) | -39.9 | 4.0 | 140.8* | 10.6 | 8.1
COc1ccc2cc(-c3ccccc3F)ncc2c1 | x | x | x | x | 53.0*
c1ccc(Cc2nn3c(COc4ccccc4)nnc3s2)cc1 | -34.4 | -9.2 | 134.5* | -11.2 | -22.3
CC1(C(=O)Nc2cccc3c2CCCC3)CCN1C(=O)CCC1CCCC1 (stereo not given) | x | x | x | x | 6.0
Cc1ccc(/C(O)=C2\C(=O)C(=O)N(Cc3cccnc3)C2c2ccccc2[N+](=O)[O-])cc1 (stereo not given) | -33.8 | -17.7 | 133.2* | 24.7 | -0.8
CC1=NN(c2ccccc2)C(=O)/C1=C\c1c(C)[nH]n(-c2ccccc2)c1=O | -48.7 | -0.6 | 143.9* | 12.5 | 16.6
Cc1cccc(NC(=S)N/N=C/c2ccc([N+](=O)[O-])s2)c1 | 14.8 | 11.7 | 89.5 | 1.1 | 48.1*
COc1cc(NC(=O)c2c(F)c(F)c(F)c(F)c2F)c(OC)cc1Cl | -15.2 | -11.3 | 115.0 | 5.7 | 76.0*
CCc1nc2c(OCC(=O)c3ccc(Cl)cc3Cl)cccn2c1N(C=O)Cc1ccccc1 | x | x | x | x | -20.5
CCn1c(C)nc2cc(C(=O)N/N=C/c3cccc(O)c3O)ccc21 | 21.0 | -21.2 | 85.9 | 17.4 | 51.7*
SMILES | STAT3 inh | STAT1 blocker | STAT3 activator | PPC-1+TRAIL kill | C8 TRAIL sens
COc1ccc(CNC(=O)CCNC(=O)C2CCN(S(=O)(=O)c3ccc(OC)cc3)CC2)cc1 | x | x | x | x | 2.7
COc1ccc([C@H]2Cc3cc(O)cc(O)c3C(=O)O2)cc1O | x | x | x | x | -3.8
Cc1ccc2nc(-c3cccc(Br)c3)c(Cc3ccccc3)n2c1 | x | x | x | x | -4.8
CCn1nc(C)cc1C(=O)N(C)C1CCCN(Cc2ccccc2F)C1 (stereo not given) | x | x | x | x | -6.1
COC(=O)c1c(-c2ccccc2)csc1NC1=NS(=O)(=O)c2ccccc21 | -26.0 | -39.8 | 122.0 | 39.7 | 73.5*
CC1CCN(C(=O)CSc2nnc(CNC(=O)c3ccc(F)cc3)o2)CC1 | x | x | x | x | 4.7
COc1ccc(Cl)cc1C(=O)Nc1ccc2c(c1)OCO2 | -55.3 | -38.0 | 151.3* | 27.2 | 1.6
Cc1cc(NC(=O)C2CCCCC2)nc2c1c(=O)oc1ccccc12 | 8.5 | -3.5 | 97.1 | -24.2 | 33.5
CNc1nc(N/N=C/c2cc([N+](=O)[O-])ccc2F)nc(Nc2ccccc2)n1 | x | x | x | x | 57.6*
Cc1ccc(-n2c(C)cc(C(=O)COc3cccnc3[N+](=O)[O-])c2C)cc1 | 42.9 | 13.5 | 65.3 | -0.3 | 33.8
Cc1cc(N2CCN(C)CC2)nc2ccc(NC(=S)N3CCCCC3)cc12 | -8.9 | -8.6 | 106.9 | 21.6 | 11.4
O=c1cc(-c2ccccc2)[nH]c2ccc(F)cc12 | -23.2 | -7.8 | 117.0 | 9.9 | 25.9
COc1ccc(C=O)cc1CSc1ncccc1C(=O)O | x | x | x | x | -13.2
C[C@@H](c1ccccc1)N1C[C@H]2CCCN2c2cc(Br)ccc2S1(=O)=O | x | x | x | x | 9.4
CCc1ccc(/C=C2\SC(=S)N(CCCC(=O)NCCCN3CCOCC3)C2=O)cc1 | x | x | x | x | 75.5*
COc1cc2c(cc1NC(=O)c1ccc(C)c([N+](=O)[O-])c1)oc1ccccc12 | -5.8 | 3.7 | 106.8 | 14.1 | 1.5
O=C(COC(=O)c1cc(Br)ccc1O)Nc1ccc2c(c1)OCO2 | x | x | x | x | -3.6
O=C1N(c2ccccc2)CCN1c1ccccc1 | x | x | x | x | 64.5*
O=C(Cn1cnc([N+](=O)[O-])n1)N/N=C/c1ccc(O)cc1O | 10.9 | -4.4 | 100.4 | 7.3 | 52.3*
CC(=O)c1cn(CC(=O)Nc2ccc(C)cc2)c2ccccc12 | 57.1* | 13.6 | 51.4 | 22.0 | 2.5
Cc1cccc(Nc2nnc(SCC(=O)c3c(N)n(C4CC4)c(=O)[nH]c3=O)s2)c1 | x | x | x | x | 48.6
Cc1ccc(-c2ccc(SCC(=O)NCC3CCCO3)nn2)cc1 (stereo not given) | 9.8 | -4.3 | 98.8 | 39.1 | 10.0
O=C(NCC(F)(F)F)c1cc2c(c(-c3cccc(-c4ccccc4F)c3)n1)[C@H](CCO)N(C(=O)CC1CC1)C2 | x | x | x | x | 25.6
CCOc1ccc(-n2c(=S)sc3c(=O)n(-c4ccc(F)cc4)c(SCC(=O)O)nc32)cc1 | x | x | x | x | -14.1
O=C(Nc1cccc(O)c1)c1cc(-c2ccc3c(c2)OCO3)on1 | x | x | x | x | 92.5*
SMILES | STAT3 inh | STAT1 blocker | STAT3 activator | PPC-1+TRAIL kill | C8 TRAIL sens
COc1nn(-c2ccccc2)c(=O)c(Cl)c1Cl | x | x | x | x | 90.6*
O=C(N/N=C\c1cccc(OC(=O)c2ccco2)c1)c1ccc2c(c1)OCO2 | 42.6 | -20.7 | 63.6 | 53.4* | 86.5*
CCCNC1=C(N(C(C)=O)c2cccc(F)c2)C(=O)c2ccccc2C1=O | 39.5 | 7.1 | 67.7 | 70.5* | 75.5*
Nc1cc2sc(-c3ccc(C(=O)O)cc3)nc2cc1Cl | 35.5 | -7.8 | 71.1 | 50.7* | 57.0*
CCc1ccc(CN(Cc2cccnc2)C(=O)/C=C/c2ccc(OC)cc2)cc1 | x | x | x | x | 7.3
Cc1nn(C(=O)c2cc3sccc3[nH]2)c(C)c1C | -49.8 | -41.0 | 143.1* | 10.7 | 5.8
CCOc1ncccc1C(=O)OCc1ccc(C(=O)OC)cc1 | -34.9 | -33.1 | 137.2* | 11.6 | 3.3

From PubChem
